Experimental data from ChEMBL document CHEMBL3286301, “Solving time-dependent CYP3A4 inhibition for a series of indole-phenylacetic acid dual antagonists of the PGD(2) receptors CRTH2 and DP” (Bioorg Med Chem Lett, 2014).
pIC50: −log10 of the molar value.

Key:
[1] = molecular target: T1, Prostaglandin D2 receptor (Homo sapiens, UniProt Q13258); test: Displacement of [3H]-PGD2 from human DP receptor expressed in HEK293 cells in presence of 50% human plasma by scintillation counting; format: cell-based
T1 sequence (Q13258 whole entry): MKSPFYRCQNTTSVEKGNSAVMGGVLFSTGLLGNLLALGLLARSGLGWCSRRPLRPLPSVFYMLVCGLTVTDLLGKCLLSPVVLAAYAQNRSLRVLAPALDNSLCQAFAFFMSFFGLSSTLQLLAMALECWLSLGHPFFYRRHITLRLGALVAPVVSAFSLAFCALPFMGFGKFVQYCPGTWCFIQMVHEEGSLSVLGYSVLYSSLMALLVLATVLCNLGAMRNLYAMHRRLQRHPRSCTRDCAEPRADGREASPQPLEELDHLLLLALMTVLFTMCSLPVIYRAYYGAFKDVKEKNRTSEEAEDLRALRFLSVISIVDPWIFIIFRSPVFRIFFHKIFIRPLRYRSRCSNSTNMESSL
Procedure, shortened: (§1)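 Radioligand binding: displacement of ³H-PGD2 from receptor expressed on HEK 293 cells. Run either in buffer with 0.5% bovine serum albumin or in 50% human plasma. IC50 values are the average of at least two experiments.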

[2] = molecular target: T2, Prostaglandin D2 receptor 2 (Homo sapiens, UniProt Q9Y5Y4); test: Displacement of [3H]-PGD2 from human CRTH2 expressed in HEK293 cells in buffer solution with 0.5% bovine serum albumin by scintillation counting; format: cell-based; procedure, shortened: as §1
T2 sequence (Q9Y5Y4 whole entry): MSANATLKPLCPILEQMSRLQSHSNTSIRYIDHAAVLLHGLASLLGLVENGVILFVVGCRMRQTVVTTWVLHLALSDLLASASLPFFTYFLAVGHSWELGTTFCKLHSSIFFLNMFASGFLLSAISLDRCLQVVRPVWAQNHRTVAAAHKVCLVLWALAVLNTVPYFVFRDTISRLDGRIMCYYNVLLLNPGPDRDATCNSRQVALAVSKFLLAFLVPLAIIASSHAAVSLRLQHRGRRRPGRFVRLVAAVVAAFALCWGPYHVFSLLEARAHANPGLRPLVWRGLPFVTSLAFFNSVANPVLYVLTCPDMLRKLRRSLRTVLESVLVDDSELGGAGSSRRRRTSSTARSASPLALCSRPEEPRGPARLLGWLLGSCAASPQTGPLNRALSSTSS

CYP3A4 = CYP3A4 (Homo sapiens, UniProt P08684); test: Time dependent inhibition of human liver microsome CYP3A4 activity assessed as percentage remaining activity by measuring 6-beta-OH-testosterone formation at 15 uM for 15 mins using 200 uM testosterone as a substrate by LC/MS/MS analysis; format: ADME; details: liver microsomes, probe testosterone, read-out: Activity
Sequence of CYP3A4 (P08684 whole entry): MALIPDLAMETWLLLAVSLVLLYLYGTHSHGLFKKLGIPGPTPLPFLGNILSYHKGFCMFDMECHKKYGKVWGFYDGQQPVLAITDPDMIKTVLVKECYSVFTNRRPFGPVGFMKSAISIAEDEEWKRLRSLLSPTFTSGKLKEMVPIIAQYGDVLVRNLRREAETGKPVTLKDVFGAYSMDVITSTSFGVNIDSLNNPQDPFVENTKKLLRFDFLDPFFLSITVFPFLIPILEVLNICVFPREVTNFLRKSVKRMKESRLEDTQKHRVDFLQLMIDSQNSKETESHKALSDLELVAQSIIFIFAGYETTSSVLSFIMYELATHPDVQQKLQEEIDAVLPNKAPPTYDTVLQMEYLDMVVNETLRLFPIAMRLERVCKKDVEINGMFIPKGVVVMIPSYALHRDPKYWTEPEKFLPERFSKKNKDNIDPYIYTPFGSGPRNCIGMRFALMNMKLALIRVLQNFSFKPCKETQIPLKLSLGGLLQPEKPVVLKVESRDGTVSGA
Procedure, shortened: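 Pooled human liver microsomes (1.0 mg/mL) in 100 mM potassium phosphate, pH 7.4, preincubated with compound (15 µM) and 1 mM NADPH for 15 min. Then diluted 1:10 into a secondary incubation with 200 µM testosterone (saturating) plus 1 mM NADPH for 20 min. Stopped with acetonitrile containing deuterated internal standard. 6β-OH-testosterone measured by LC/MS/MS; % remaining activity reported. Average of at least two experiments.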

[3] = molecular target: T1, Prostaglandin D2 receptor; test: Displacement of [3H]-PGD2 from human DP receptor expressed in HEK293 cells in buffer solution with 0.5% bovine serum albumin by scintillation counting; format: cell-based; procedure, shortened: as §1
[4] = molecular target: T2, Prostaglandin D2 receptor 2; test: Displacement of [3H]-PGD2 from human CRTH2 expressed in HEK293 cells in presence of 50% human plasma by scintillation counting; format: cell-based; procedure, shortened: as §1

SMILES	pIC50 [1]	pIC50 [2]	activity at 0.25 h, 15 µM (CYP3A4)	pIC50 [3]	pIC50 [4]
COc1cc(CC(=O)O)ccc1Oc1ccc2[nH]c(C3CC3)cc2c1NS(=O)(=O)c1ccc(Cl)cc1Cl	6.46	8.10	41%	7.13	7.60
COc1cc(CC(=O)O)ccc1Oc1ccc2[nH]c(CC(C)C)cc2c1NS(=O)(=O)c1ccc(Cl)cc1Cl	6.96	7.49	38%	7.21	7.32
COc1cc(CC(=O)O)ccc1Oc1ccc2[nH]c(C(C)(C)C)cc2c1NS(=O)(=O)c1ccc(Cl)cc1Cl	–	7.49	81%	5.08	–
CCCc1cc2c(NS(=O)(=O)c3ccc(Cl)cc3Cl)c(Oc3ccc(CC(=O)O)cc3OC)ccc2[nH]1	6.89	7.24	79%	7.35	6.96
COc1cc(CC(=O)O)ccc1Oc1ccc2c(cc(C)n2C)c1NS(=O)(=O)c1ccc(Cl)cc1Cl	7.12	7.66	28%	7.57	7.25
COc1cc(CC(=O)O)ccc1Oc1ccc2[nH]c(C)c(Cl)c2c1NS(=O)(=O)c1ccc(Cl)cc1Cl	–	6.66	87%	5.96	–
COc1cc(CC(=O)O)ccc1Oc1ccc2[nH]c(C#N)cc2c1NS(=O)(=O)c1ccc(Cl)cc1Cl	6.89	7.57	73%	7.09	6.89
COc1cc(CC(=O)O)ccc1Oc1ccc2c(c1NS(=O)(=O)c1ccc(Cl)cc1Cl)CC(=O)N2	5.89	8.52	103%	7.77	7.51
